Assay results reported in ChEMBL document CHEMBL1123589, “Phenylpiperazine-based radiopharmaceuticals for brain imaging. 3. Synthesis and evaluation of radioiodinated 1-alkyl-4-phenylpiperazines” (J Med Chem, 1987).

What was measured:
Conditions in all cases: in vivo
Rattus norvegicus [1] = test: The biodistribution of the [125I]-labeled compound in rats after intravenous injection was evaluated in thyroid at 0.25 hrs (ID.kg/g); format: ADME, organism-based, Thyroid gland
Method in brief: (§1)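 Male Sprague-Dawley rats (250–300 g) under ether anesthesia given iv 0.1 mL saline containing 10–15 μCi of NCA ¹²⁵I-labeled agent (chloramine-T iodination, HPLC-purified). Groups of 3 killed at 0.25, 1 and 4 h. Blood and tissues excised, weighed and γ-counted. Values are mean (range) of % injected dose × body mass (kg) per gram of tissue.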

Rattus norvegicus [2] = test: The biodistribution of the [125I]-labeled compound in rats after intravenous injection was evaluated in blood at 4.00 hrs (ID.kg/g); format: ADME, organism-based
Method in brief: (§2)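 Male Sprague-Dawley rats (250–300 g) under ether anesthesia were given an iv injection of no-carrier-added 125I-labelled agent (10–15 μCi in 0.1 mL saline). The agent was iodinated with chloramine-T in acetate buffer and purified by C-18 HPLC. Groups of N = 3 were killed at 0.25, 1 and 4 h. Blood and tissues were weighed and γ-counted. Values are % ID·kg/g, mean (range).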

Rattus norvegicus [3] = test: The biodistribution of the [125I]-labeled compound in rats after intravenous injection was evaluated in kidney at 0.25 hr; value ranges from 0.31-0.38 (ID.kg/g); format: ADME, organism-based
Method in brief: (§3)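 Male Sprague-Dawley rats (250–300 g), under ether anesthesia, given 10–15 μCi of the NCA ¹²⁵I-labeled agent iv in 0.1 mL saline. Groups of N = 3 were killed at 0.25, 1 or 4 h. Blood and tissues were removed, weighed and counted in a γ-well scintillation counter. Values are mean % ID·kg/g (range).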

Rattus norvegicus [4] = test: The biodistribution of the [125I]-labeled compound in rats after intravenous injection was evaluated in muscle at 0.25 hrs; value ranges from 0.06-0.07 (ID.kg/g); format: ADME, organism-based, Muscle tissue; method in brief: as §1
Rattus norvegicus [5] = test: The biodistribution of the [125I]-labeled compound in rats after intravenous injection was evaluated in blood at 1.00 hrs (ID.kg/g); format: ADME, organism-based; method in brief: as §2
Rattus norvegicus [6] = test: The biodistribution of the [125I]-labeled compound in rats after intravenous injection was evaluated in kidney at 1.00 hrs; value ranges from 0.28-0.33 (ID.kg/g); format: ADME, organism-based; method in brief: as §3
Rattus norvegicus [7] = test: The biodistribution of the [125I]-labeled compound in rats after intravenous injection was evaluated in brain at 4.00 hrs (ID.kg/g); format: ADME, organism-based; method in brief: as §2
Rattus norvegicus [8] = test: The biodistribution of the [125I]-labeled compound in rats after intravenous injection was evaluated in brain at 0.25 hrs; value ranges from 0.19-0.26 (ID.kg/g); format: ADME, organism-based
Rattus norvegicus [9] = test: The biodistribution of the [125I]-labeled compound in rats after intravenous injection was evaluated in liver at 1.00 hrs; value ranges from 0.27-0.47 (ID.kg/g); format: ADME, organism-based; method in brief: as §3
Rattus norvegicus [10] = test: The biodistribution of the [125I]-labeled compound in rats after intravenous injection was evaluated in lung at 0.25 hrs (ID.kg/g); format: ADME, organism-based; method in brief: as §3
Rattus norvegicus [11] = test: The biodistribution of the [125I]-labeled compound in rats after intravenous injection was evaluated in blood at 0.25 hrs (ID.kg/g); format: ADME, organism-based; method in brief: as §2
Rattus norvegicus [12] = test: The biodistribution of the [125I]-labeled compound in rats after intravenous injection was evaluated in fat at 4.00 hrs; value ranges from 0.06-0.07 (ID.kg/g); format: ADME, organism-based, Adipose tissue; method in brief: as §2
Rattus norvegicus [13] = test: The biodistribution of the [125I]-labeled compound in rats after intravenous injection was evaluated in thyroid at 4.00 hrs; value ranges from 2.48-3.53 (ID.kg/g); format: ADME, organism-based, Thyroid gland; method in brief: as §1
Rattus norvegicus [14] = test: The biodistribution of the [125I]-labeled compound in rats after intravenous injection was evaluated in liver at 4.00 hrs; value ranges from 0.19-0.21 (ID.kg/g); format: ADME, organism-based; method in brief: as §3
Rattus norvegicus [15] = test: The biodistribution of the [125I]-labeled compound in rats after intravenous injection was evaluated in heart at 0.25 hrs; value ranges from 0.10-0.11 (ID.kg/g); format: ADME, organism-based; method in brief: as §2
Rattus norvegicus [16] = test: The biodistribution of the [125I]-labeled compound in rats after intravenous injection was evaluated in adrenal at 0.25 hrs; value ranges from 0.22-0.37 (ID.kg/g); format: ADME, organism-based; method in brief: as §2
Rattus norvegicus [17] = test: The biodistribution of the [125I]-labeled compound in rats after intravenous injection was evaluated in fat at 0.25 hr; value ranges from 0.07-0.09 (ID.kg/g); format: ADME, organism-based, Adipose tissue; method in brief: as §2
Rattus norvegicus [18] = test: The biodistribution of the [125I]-labeled compound in rats after intravenous injection was evaluated in heart at 4.00 hrs; value ranges from 0.12-0.14 (ID.kg/g); format: ADME, organism-based; method in brief: as §3
Rattus norvegicus [19] = test: The biodistribution of the [125I]-labeled compound in rats after intravenous injection was evaluated in fat at 1.00 hrs; value ranges from 0.08-0.12 (ID.kg/g); format: ADME, organism-based, Adipose tissue; method in brief: as §2
Rattus norvegicus [20] = test: The biodistribution of the [125I]-labeled compound in rats after intravenous injection was evaluated in kidney at 4.00 hrs; value ranges from 0.14-0.21 (ID.kg/g); format: ADME, organism-based; method in brief: as §3
Rattus norvegicus [21] = test: The biodistribution of the [125I]-labeled compound in rats after intravenous injection was evaluated in adrenal at 1.00 hrs; value ranges from 0.12-0.19 (ID.kg/g); format: ADME, organism-based; method in brief: as §2
Rattus norvegicus [22] = test: The biodistribution of the [125I]-labeled compound in rats after intravenous injection was evaluated in adrenal at 4.00 hrs; value ranges from 0.11-0.13 (ID.kg/g); format: ADME, organism-based; method in brief: as §2
Rattus norvegicus [23] = test: The biodistribution of the [125I]-labeled compound in rats after intravenous injection was evaluated in thyroid at 1.00 hrs value ranges from 2.04-2.76( ID.kg/g); format: ADME, organism-based, Thyroid gland; method in brief: as §1
Rattus norvegicus [24] = test: The biodistribution of the [125I]-labeled compound in rats after intravenous injection was evaluated in heart at 1.00 hrs; value ranges from 0.11-0.13 (ID.kg/g); format: ADME, organism-based; method in brief: as §2
Rattus norvegicus [25] = test: The biodistribution of the [125I]-labeled compound in rats after intravenous injection was evaluated in muscle at 1.00 hrs; value ranges from 0.03-0.05 (ID.kg/g); format: ADME, organism-based, Muscle tissue; method in brief: as §1
Rattus norvegicus [26] = test: The biodistribution of the [125I]-labeled compound in rats after intravenous injection was evaluated in brain at 1.00 hrs; (ID.kg/g); format: ADME, organism-based; method in brief: as §2
Rattus norvegicus [27] = test: The biodistribution of the [125I]-labeled compound in rats after intravenous injection was evaluated in muscle at 4.00 hrs (ID.kg/g); format: ADME, organism-based, Muscle tissue; method in brief: as §1
Rattus norvegicus [28] = test: The biodistribution of the [125I]-labeled compound in rats after intravenous injection was evaluated in liver at 0.25 hr; value ranges from 0.24-0.40 (ID.kg/g); format: ADME, organism-based; method in brief: as §3
Rattus norvegicus [29] = test: The biodistribution of the [125I]-labeled compound in rats after intravenous injection was evaluated in lung at 1.00 hrs (ID.kg/g); format: ADME, organism-based; method in brief: as §3
Rattus norvegicus [30] = test: The biodistribution of the [125I]-labeled compound in rats after intravenous injection was evaluated in lung at 4.00 hrs (ID.kg/g); format: ADME, organism-based; method in brief: as §3

Work on `CN1CCN(c2ccc(I)cc2)CC1` yielded a Biodistribution (Rattus norvegicus [1]) of 0.96%, a Biodistribution (Rattus norvegicus [2]) of 0.02 % ID·kg/g and a Biodistribution (Rattus norvegicus [3]) of 0.38%. The Biodistribution (Rattus norvegicus [4]) was 0.07%, the Biodistribution (Rattus norvegicus [5]) was 0.04% and the Biodistribution (Rattus norvegicus [6]) was 0.33%. For the same compound, the Biodistribution (Rattus norvegicus [7]) was 0.05%, the Biodistribution (Rattus norvegicus [8]) was 0.26% and the Biodistribution (Rattus norvegicus [9]) was 47%. It also gave a Biodistribution (Rattus norvegicus [10]) of 0.22%, a Biodistribution (Rattus norvegicus [11]) of 0.04 % ID·kg/g and a Biodistribution (Rattus norvegicus [12]) of 0.07%. It also gave a Biodistribution (Rattus norvegicus [13]) of 3.53%, a Biodistribution (Rattus norvegicus [14]) of 0.21% and a Biodistribution (Rattus norvegicus [15]) of 0.11%. The Biodistribution (Rattus norvegicus [16]) was 0.37%, the Biodistribution (Rattus norvegicus [17]) was 0.09% and the Biodistribution (Rattus norvegicus [18]) was 0.14%. The Biodistribution (Rattus norvegicus [19]) was 0.12%, the Biodistribution (Rattus norvegicus [20]) was 0.21% and the Biodistribution (Rattus norvegicus [21]) was 0.19%. It also gave a Biodistribution (Rattus norvegicus [22]) of 0.13%, a Biodistribution (Rattus norvegicus [23]) of 2.76% and a Biodistribution (Rattus norvegicus [24]) of 0.13%. It also gave a Biodistribution (Rattus norvegicus [25]) of 0.05%, a Biodistribution (Rattus norvegicus [26]) of 0.05% and a Biodistribution (Rattus norvegicus [27]) of 0.02 %ID·kg/g. For the same compound, the Biodistribution (Rattus norvegicus [28]) was 0.4%, the Biodistribution (Rattus norvegicus [29]) was 0.2% and the Biodistribution (Rattus norvegicus [30]) was 0.09%.
